This is an account of results in ChEMBL document CHEMBL1128413, “The serotonin 5-HT4 receptor. 1. Design of a new class of agonists and receptor map of the agonist recognition site” (J Med Chem, 1995).

The target of test [1] is 5-hydroxytryptamine receptor 2A (Rattus norvegicus) (UniProt P14842). Kind of test: Binding affinity was evaluated by 5-hydroxytryptamine 2A receptor […] in the rat cortex by displacing ketanserin. In outline:
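Radioligand displacement with [3H]ketanserin on rat cortex membranes; Ki reported.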

The target in test [2] is D(2) dopamine receptor (Bos taurus) (UniProt P20288). Kind of test: Binding affinity was evaluated by Dopamine receptor D2 binding in the calf striatum by displacing spiperone. The test is classed as tissue-based. In outline: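 Radioligand displacement with [3H]spiperone on calf striatum membranes; Ki reported.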
The target in test [3] is T1, Alpha-1A adrenergic receptor (Bos taurus) (UniProt P18130).
T1 sequence (whole entry): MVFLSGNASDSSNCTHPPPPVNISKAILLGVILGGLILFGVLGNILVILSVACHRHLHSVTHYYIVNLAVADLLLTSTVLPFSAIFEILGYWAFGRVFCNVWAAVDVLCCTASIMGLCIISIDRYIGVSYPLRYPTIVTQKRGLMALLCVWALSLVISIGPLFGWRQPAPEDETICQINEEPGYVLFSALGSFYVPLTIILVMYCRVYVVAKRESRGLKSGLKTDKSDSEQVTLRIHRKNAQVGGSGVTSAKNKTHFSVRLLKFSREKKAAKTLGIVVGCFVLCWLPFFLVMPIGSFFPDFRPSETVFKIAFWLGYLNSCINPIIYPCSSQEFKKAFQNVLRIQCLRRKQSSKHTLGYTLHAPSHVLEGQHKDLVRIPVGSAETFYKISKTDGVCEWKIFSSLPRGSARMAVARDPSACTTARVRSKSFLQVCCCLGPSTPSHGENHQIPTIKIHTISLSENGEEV
Kind of test: Binding affinity was evaluated by Alpha-1 adrenergic receptor in calf cortex by displacing prazosin. In short, it runs like this:
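Radioligand displacement with [3H]prazosin on calf cortex membranes; Ki reported.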

Test [4] addresses 5-hydroxytryptamine receptor 4 (Cavia porcellus) (UniProt O70528). Kind of test: 5-hydroxytryptamine 4 receptor agonist activity in the guinea pig ileum assay. The test is classed as functional, tissue-based. In short, it runs like this: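 Guinea pig ileum longitudinal muscle strips in tyrode solution with 0.1 μM methysergide. Twitch contractions (2–3 s) evoked by field stimulation with square-wave pulses (0.1 Hz, 2 ms) via platinum electrodes. Once a stable submaximal response is reached, noncumulative concentration–response curves are built for enhancement of twitch. Readouts are pD2 and efficacy relative to 5-HT.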

Test [5] addresses D(1A) dopamine receptor (Bos taurus) (UniProt Q95136). The settings on record: Striatum.
Test [6] has as its target T2, Serotonin 3 receptor (5HT3) (Mus musculus) (UniProt Q9JHJ5+P23979).
Test [7] deals with 5-hydroxytryptamine receptor 4 (Cavia porcellus) (UniProt O70528). Put plainly: Compound was evaluated for the relative potency with respect to serotonin against 5-hydroxytryptamine 4 receptor. The test is classed as functional.
For test [8], the target named is Serotonin 3 (5-HT3) receptor (Homo sapiens) (UniProt P46098+A5X5Y0+O95264+Q70Z44+Q8WXA8). Kind of test: 5-hydroxytryptamine 3 receptor agonism in the guinea pig ileum by functional 5-HT3 receptor assay. The class given is tissue-based. As to conditions: Cavia porcellus, target entry is the homologue from another species. In outline:
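Guinea pig ileum in tyrode solution containing 0.1 μM methysergide. 5-HT3 receptor-mediated contractions recorded isotonically; concentration–response curves built noncumulatively.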

Test [9] concerns the target D(1A) dopamine receptor (Bos taurus) (UniProt Q95136). Put plainly: Binding affinity was evaluated by dopamine receptor D1 […] in the calf striatum by displacing SCH 23390. The class given is tissue-based. In outline: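 Radioligand displacement with [3H]SCH 23390 on calf striatum membranes; Ki reported.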
Test [10] has as its system 5-HT1A receptor (Sus scrofa). Put plainly: Binding affinity was evaluated by 5-hydroxytryptamine 1A receptor […] in the pig cortex by displacing 8-OH-DPAT.
Test [11] has as its target T3, Serotonin 3 receptor (5HT3) (Mus musculus, UniProt Q9JHJ5+P23979).
T3 sequence (Q9JHJ5 whole entry): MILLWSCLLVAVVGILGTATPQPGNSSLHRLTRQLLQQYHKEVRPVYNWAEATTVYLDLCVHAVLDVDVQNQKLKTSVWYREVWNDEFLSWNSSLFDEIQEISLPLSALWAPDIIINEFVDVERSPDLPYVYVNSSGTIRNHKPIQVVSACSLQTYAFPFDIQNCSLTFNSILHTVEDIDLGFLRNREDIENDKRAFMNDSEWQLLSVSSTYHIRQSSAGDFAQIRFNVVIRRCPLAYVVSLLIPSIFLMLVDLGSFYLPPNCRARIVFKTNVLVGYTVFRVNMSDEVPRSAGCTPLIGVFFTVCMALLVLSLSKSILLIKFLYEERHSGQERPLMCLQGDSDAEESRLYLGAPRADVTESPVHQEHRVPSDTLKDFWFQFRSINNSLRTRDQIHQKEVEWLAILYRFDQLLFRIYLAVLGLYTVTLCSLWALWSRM
T3 sequence (P23979 whole entry): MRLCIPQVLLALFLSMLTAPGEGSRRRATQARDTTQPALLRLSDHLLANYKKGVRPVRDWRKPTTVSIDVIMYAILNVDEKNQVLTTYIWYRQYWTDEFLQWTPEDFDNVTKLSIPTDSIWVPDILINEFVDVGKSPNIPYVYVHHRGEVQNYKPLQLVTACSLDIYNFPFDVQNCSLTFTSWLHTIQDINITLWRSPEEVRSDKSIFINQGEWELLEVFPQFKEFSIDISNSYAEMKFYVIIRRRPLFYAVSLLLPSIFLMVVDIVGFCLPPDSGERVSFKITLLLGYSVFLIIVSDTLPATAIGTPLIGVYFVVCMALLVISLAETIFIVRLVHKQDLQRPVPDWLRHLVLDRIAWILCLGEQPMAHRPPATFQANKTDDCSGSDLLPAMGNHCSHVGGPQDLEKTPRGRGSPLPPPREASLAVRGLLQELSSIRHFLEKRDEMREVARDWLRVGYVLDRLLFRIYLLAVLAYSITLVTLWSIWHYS
Put plainly: Compound was evaluated for the binding affinity at 5- HT3 receptor subtype. The class given is protein assay. In short, it runs like this: (§1)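 Radioligand binding to native tissue membranes. Each receptor used its own tissue and [³H]radioligand: 5-HT2A in rat cortex with [³H]ketanserin, 5-HT3 in mouse N1E-115 cells with [³H]tropisetron, α1 in calf cortex with [³H]prazosin, and D2 in calf striatum with [³H]spiperone. Affinity is reported as Ki.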

The target in a further test is D(2) dopamine receptor (Bos taurus, UniProt P20288). Kind of test: Compound was evaluated for the binding affinity at Dopamine receptor D2. In outline:
as §1

For test [12], the target named is T2, Serotonin 3 receptor (5HT3) (Mus musculus). This is another data set of the same source.

D(2) dopamine receptor (Bos taurus), sequence (P20288 whole entry): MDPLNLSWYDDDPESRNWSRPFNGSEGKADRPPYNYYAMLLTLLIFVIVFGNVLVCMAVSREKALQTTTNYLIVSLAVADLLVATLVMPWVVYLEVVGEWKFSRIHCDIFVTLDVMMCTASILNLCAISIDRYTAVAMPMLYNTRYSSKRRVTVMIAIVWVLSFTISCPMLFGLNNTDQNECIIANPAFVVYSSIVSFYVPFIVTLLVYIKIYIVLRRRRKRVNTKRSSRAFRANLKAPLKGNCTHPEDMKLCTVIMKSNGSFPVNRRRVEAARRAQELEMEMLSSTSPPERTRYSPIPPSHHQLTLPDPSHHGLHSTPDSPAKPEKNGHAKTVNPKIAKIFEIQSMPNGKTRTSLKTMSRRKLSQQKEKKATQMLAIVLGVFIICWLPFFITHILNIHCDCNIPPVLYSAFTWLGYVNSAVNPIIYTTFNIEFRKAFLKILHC
5-hydroxytryptamine receptor 2A (Rattus norvegicus), sequence (P14842 whole entry): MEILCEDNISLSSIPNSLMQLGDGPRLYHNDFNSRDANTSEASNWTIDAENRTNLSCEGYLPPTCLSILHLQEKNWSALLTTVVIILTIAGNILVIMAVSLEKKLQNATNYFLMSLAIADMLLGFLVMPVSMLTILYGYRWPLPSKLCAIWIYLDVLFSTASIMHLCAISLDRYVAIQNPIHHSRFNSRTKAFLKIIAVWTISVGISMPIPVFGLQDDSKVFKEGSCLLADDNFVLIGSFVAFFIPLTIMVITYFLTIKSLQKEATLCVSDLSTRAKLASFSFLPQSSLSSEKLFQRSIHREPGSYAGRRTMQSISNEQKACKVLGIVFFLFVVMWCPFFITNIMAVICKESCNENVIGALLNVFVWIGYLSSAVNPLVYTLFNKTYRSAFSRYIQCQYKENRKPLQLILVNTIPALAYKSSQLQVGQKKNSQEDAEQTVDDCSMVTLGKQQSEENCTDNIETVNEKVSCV
D(1A) dopamine receptor (Bos taurus), sequence (Q95136 whole entry): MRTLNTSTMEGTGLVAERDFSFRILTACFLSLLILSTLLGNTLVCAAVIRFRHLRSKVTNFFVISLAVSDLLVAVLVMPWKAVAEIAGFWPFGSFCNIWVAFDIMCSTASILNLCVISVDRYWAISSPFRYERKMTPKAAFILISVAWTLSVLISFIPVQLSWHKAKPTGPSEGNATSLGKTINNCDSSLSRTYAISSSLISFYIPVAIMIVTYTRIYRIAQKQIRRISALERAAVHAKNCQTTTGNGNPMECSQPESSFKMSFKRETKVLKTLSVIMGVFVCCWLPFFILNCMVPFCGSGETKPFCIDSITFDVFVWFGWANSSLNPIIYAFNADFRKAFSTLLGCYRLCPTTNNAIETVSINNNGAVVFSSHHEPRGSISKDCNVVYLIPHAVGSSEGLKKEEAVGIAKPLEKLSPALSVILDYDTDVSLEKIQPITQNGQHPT
5-hydroxytryptamine receptor 4 (Cavia porcellus), sequence (O70528 whole entry): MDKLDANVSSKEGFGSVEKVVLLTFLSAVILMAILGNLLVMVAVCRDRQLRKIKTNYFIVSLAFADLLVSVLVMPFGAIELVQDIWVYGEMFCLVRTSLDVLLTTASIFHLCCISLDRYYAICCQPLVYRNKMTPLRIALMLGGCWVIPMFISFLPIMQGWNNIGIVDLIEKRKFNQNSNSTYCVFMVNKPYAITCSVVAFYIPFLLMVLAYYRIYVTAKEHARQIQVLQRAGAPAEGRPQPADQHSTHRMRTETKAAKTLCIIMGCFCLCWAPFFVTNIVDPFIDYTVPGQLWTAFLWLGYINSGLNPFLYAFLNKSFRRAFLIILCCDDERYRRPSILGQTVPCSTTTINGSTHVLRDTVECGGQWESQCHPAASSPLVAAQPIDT
D(2) dopamine receptor, sequence (P20288 whole entry): as the sequence (P20288 whole entry) above

For the compound `COc1cc(N)c(Cl)cc1C(=O)N[C@H]1CN2CCC1CC2`, the pKD in test [1] is less than 5; in [2], less than 5; in test [3], less than 5; in test [5], less than 5; in [6], 9.5. Also, the pD2 in [4] is 6.8. The same compound returned a Potency relative to serotonin in [7] of 1.9.

In the case of `N=C(N)N/N=C/c1c[nH]c2ccc(O)cc12`, the pD2 in test [8] is less than 5; in test [4], 8.8. The pKD in [1] is 6.6; in test [9] it was 5.4; in [2], less than 5; in [3], less than 5.5; in test [10] it was 7.2. Also, in [7], the Potency relative to serotonin was 1.5.

For `CCN(CC)CCNC(=O)c1cc(Cl)c(N)cc1OC` [METOCLOPRAMIDE], the Ki in test [11] came to 0.2 µM; on D(2) dopamine receptor it was 0.08 µM. Also, the pKD in test [1] is 5.4; in test [2] it was 7.1; in [3] it was less than 5; in [5] it was less than 5; in [12] it was 6.7. Besides, the pD2 in test [4] is 5.6. The compound further displayed a Potency relative to serotonin in test [7] of 1.

In turn, `NCCc1c[nH]c2ccc(O)cc12` registered a pD2 in [4] of 8.4. In [7], the Potency relative to serotonin was determined as 1.

Regarding `COc1cc(N)c(Cl)cc1C(=O)N[C@H]1CCN(CCCOc2ccc(F)cc2)C[C@H]1OC`, the pKD was 6.5 in test [2], 5.2 in test [5] and 7.2 in [6]. This compound also registered a pD2 in test [4] of 6. In test [7], this compound returned a Potency relative to serotonin of 0.7.
